According to ChEMBL document CHEMBL1145941, “Design, synthesis, and biological evaluation of indenoisoquinoline topoisomerase I inhibitors featuring polyamine side chains on the lactam nitrogen” (2003):

Legend:
DU-145 = assay: Cytotoxicity against human prostate DU-145 cancer cell lines.; assay type: functional
[1] = molecular target: T1, DNA topoisomerase 1 (Homo sapiens) (UniProt P11387); assay: Inhibitory activity against DNA topoisomerase I; greater activity than the parent compound 1
T1 sequence (whole entry): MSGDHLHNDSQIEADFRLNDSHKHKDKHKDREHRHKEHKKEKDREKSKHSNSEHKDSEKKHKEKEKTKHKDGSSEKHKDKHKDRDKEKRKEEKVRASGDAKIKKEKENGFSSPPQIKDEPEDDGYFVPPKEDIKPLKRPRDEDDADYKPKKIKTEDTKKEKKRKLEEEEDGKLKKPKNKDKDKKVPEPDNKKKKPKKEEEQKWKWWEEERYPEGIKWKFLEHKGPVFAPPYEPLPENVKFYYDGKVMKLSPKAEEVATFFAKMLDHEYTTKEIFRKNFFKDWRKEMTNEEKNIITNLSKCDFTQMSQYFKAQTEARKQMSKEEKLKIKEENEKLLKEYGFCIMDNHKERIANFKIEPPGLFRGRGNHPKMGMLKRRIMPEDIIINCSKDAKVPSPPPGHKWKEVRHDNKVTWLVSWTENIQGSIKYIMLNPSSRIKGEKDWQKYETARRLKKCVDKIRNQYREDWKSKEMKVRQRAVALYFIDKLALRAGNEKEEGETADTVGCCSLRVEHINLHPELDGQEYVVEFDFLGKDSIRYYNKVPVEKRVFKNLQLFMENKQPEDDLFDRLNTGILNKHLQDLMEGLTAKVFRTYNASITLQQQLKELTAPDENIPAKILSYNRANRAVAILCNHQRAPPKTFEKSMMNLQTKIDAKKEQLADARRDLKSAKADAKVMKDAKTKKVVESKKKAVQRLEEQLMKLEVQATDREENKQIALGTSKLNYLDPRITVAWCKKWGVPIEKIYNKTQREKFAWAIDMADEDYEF

UACC-62 = assay: Cytotoxicity against human melanoma UACC-62 cancer cell lines.; assay type: functional
HCT-116 = assay: Cytotoxicity against human colon HCT116 cancer cell lines.; assay type: functional
[2] = test system: Panel (Carcinoma cell lines); assay: Mean graph midpoint for growth inhibition of all human cancer cell lines.; assay type: functional; design: unit: µM
In short: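 Mean graph midpoint from the NCI screen, about 55 human cancer cell lines, test range 10^-8 to 10^-4 M. Computed as the average GI50 across all lines tested, with GI50 values below or above the range set to 10^-8 M or 10^-4 M.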

SN12C = assay: Cytotoxicity against human renal SN12C cancer cell lines.; assay type: functional
SF-539 = assay: Cytotoxicity against human CNSSF-539 cancer cell lines.; assay type: functional
OVCAR-3 = assay: Cytotoxicity against human ovarian OVCAR-3 cancer cell lines.; assay type: functional
MDA-MB-435 = assay: Cytotoxicity against human breast […] cancer cell lines.; assay type: functional
HOP-62 = assay: Cytotoxicity was determined in human lung HOP-62 cancer cell lines; assay type: functional
[3] = molecular target: T1, DNA topoisomerase 1 (Homo sapiens); assay: Compound was tested for its inhibitory activity against DNA topoisomerase I; No activity

Row | Structure (SMILES) | GI50 (DU-145) | Activity [1] | GI50 (UACC-62) | GI50 (HCT-116) | MGM [2] | GI50 (SN12C) | GI50 (SF-539) | GI50 (OVCAR-3) | GI50 (MDA-MB-435) | GI50 (HOP-62) | Activity [3]
1 | COc1cc2c3c(n(CCCNCCCNCCN)c(=O)c2cc1OC)-c1cc2c(cc1C3=O)OCO2.Cl.Cl.Cl | 52000 nM | greater activity than compound 1 | 37000 nM | 23000 nM | 41 | 20000 nM | 38000 nM | 20000 nM | 38000 nM | – | –
2 | COc1cc2c3c(n(CCN(C)C)c(=O)c2cc1OC)-c1cc2c(cc1C3=O)OCO2.O=CO | 1900 nM | – | 1200 nM | 660 nM | 3.1 | 4400 nM | 900 nM | 10000 nM | 6100 nM | 1100 nM | –
3 | COc1cc2c3c(n(CCCNCCN)c(=O)c2cc1OC)-c1cc2c(cc1C3=O)OCO2.Cl.Cl | 720 nM | greater activity than compound 1 | 650 nM | 560 nM | 0.88 | 370 nM | 430 nM | 700 nM | 1600 nM | 380 nM | –
4 | COc1cc2c3c(n(CCCNCC(OC)OC)c(=O)c2cc1OC)-c1cc2c(cc1C3=O)OCO2 | 540 nM | greater activity than compound 1 | 2860 nM | 180 nM | 2.1 | – | 6700 nM | 6900 nM | 10800 nM | 450 nM | –
5 | COc1cc2c3c(n(CCCNCCNCCCN)c(=O)c2cc1OC)-c1cc2c(cc1C3=O)OCO2.Cl.Cl.Cl | 4600 nM | – | 1900 nM | 1300 nM | 3 | 1700 nM | 8600 nM | 8100 nM | 3400 nM | 2900 nM | –
6 | COc1cc2c3c(n(C)c(=O)c2cc1OC)-c1cc2c(cc1C3=O)OCO2 | 37000 nM | – | 4200 nM | 35000 nM | 20 | 68000 nM | 41000 nM | – | 96000 nM | 1300 nM | –
7 | COc1cc2c3c(n(CCCN(CCO)CCO)c(=O)c2cc1OC)-c1cc2c(cc1C3=O)OCO2.Cl | < 10 nM | – | < 10 nM | < 10 nM | 0.07 | < 10 nM | < 10 nM | 130 nM | 80 nM | < 10 nM | –
8 | COc1cc2c3c(n(CCN)c(=O)c2cc1OC)-c1cc2c(cc1C3=O)OCO2.Cl | 400 nM | greater activity than compound 1 | 140 nM | 68 nM | 0.34 | 360 nM | 1300 nM | 860 nM | – | 580 nM | –
9 | COc1cc2c3c(n(CCCNCCCNCCCN)c(=O)c2cc1OC)-c1cc2c(cc1C3=O)OCO2.Cl.Cl.Cl | > 100000 nM | – | 44000 nM | 43000 nM | 59 | 33000 nM | > 100000 nM | 880 nM | 68000 nM | – | –
10 | COc1cc2c3c(n(CCCNCCCN)c(=O)c2cc1OC)-c1cc2c(cc1C3=O)OCO2 | 3100 nM | greater activity than compound 1 | 3400 nM | 1300 nM | 3.2 | 2300 nM | 1200 nM | 3100 nM | 2500 nM | 1600 nM | –
11 | COc1cc2c3c(n(CCCNCCNCCN)c(=O)c2cc1OC)-c1cc2c(cc1C3=O)OCO2.Cl.Cl.Cl | 1200 nM | greater activity than compound 1 | 2600 nM | 900 nM | 2.4 | 2500 nM | 550 nM | 1700 nM | 2700 nM | 2800 nM | –
12 | COc1cc2c3c(n(CCCN(C)C)c(=O)c2cc1OC)-c1cc2c(cc1C3=O)OCO2 | 140 nM | greater activity than compound 1 | 540 nM | 120 nM | 0.35 | 900 nM | 190 nM | 1400 nM | 650 nM | 18 nM | –
13 | C[C@@]1(O)C(=O)OCc2c1cc1n(c2=O)Cc2cc3ccccc3nc2-1 | < 10 nM | greater activity than compound 1 | < 10 nM | 30 nM | 0.04 | 20 nM | < 10 nM | 220 nM | 40 nM | < 10 nM | –
14 | COc1cc2c3c(n(CCCNCCCNCCCNCCCN)c(=O)c2cc1OC)-c1cc2c(cc1C3=O)OCO2.Cl.Cl.Cl.Cl | 1400 nM | – | 1700 nM | 1500 nM | 2 | 1600 nM | – | 1600 nM | 1400 nM | 3000 nM | No activity
15 | COc1cc2c3c(n(CCCOC(=O)C(F)(F)F)c(=O)c2cc1OC)-c1cc2c(cc1C3=O)OCO2 | 660 nM | greater activity than compound 1 | < 10 nM | 18 nM | 0.15 | < 10 nM | < 10 nM | 70 nM | 30 nM | < 10 nM | –
